D1 mod – allosteric modulators of human D1 dopamine receptor | P21728 | HEK293 D1, CRE-luciferase, dopamine EC30 potentiation; actives deviate in either direction | B-score at 10 µM | actives 5.9% (n = 58,000) | AID 641;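 active = luminescence count or its row- and column-corrected plate score outside the 99.7% band of the plate's sample wells, on either side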
Target sequence (P21728 whole entry, looked up): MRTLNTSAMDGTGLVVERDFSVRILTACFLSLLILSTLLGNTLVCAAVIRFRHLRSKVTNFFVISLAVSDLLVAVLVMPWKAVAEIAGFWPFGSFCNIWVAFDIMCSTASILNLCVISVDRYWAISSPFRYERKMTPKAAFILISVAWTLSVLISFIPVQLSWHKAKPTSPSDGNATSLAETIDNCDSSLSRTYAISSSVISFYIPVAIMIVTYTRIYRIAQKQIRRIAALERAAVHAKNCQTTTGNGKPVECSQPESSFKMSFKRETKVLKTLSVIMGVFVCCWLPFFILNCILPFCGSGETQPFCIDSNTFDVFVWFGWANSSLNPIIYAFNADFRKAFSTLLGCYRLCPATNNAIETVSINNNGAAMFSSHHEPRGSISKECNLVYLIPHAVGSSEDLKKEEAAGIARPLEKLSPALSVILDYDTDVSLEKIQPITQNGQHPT
M1 antag – blocks the rat M1 muscarinic receptor response to acetylcholine; CHO-M1 cells, Fluo-4 calcium, ACh EC80 antagonist mode; stronger effect = lower value; B-score at 10 µM; actives 3.4% (n = 64,000);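 active = calcium fluorescence response, raw or row-and-column corrected B-score, differing from the plate sample mean either way at a set confidence level, mostly lower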
SF-1 act – activates the human nuclear receptor SF-1. activation, % at 10 µM. actives 1.9% (n = 65,000). CHO-K1 Gal4-SF-1 LBD luciferase reporter; % increase over DMSO SF-1-specific signal. Q13285;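 active = activation above the mean activation of all tested compounds plus 3 SD, cut at about 50% in these data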
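Material: CHO-K1 cells with Gal4–hSF-1 LBD chimera plus Gal4-driven luciferase / Input: 4,000 CHO-K1 cells per well / Incubation: compound exposure 20 h at 37 °C / Signal: luminescence read 15 min after SteadyLite luciferase reagent, after room-temperature equilibration / Read-out: percent activation versus DMSO / Benchmarks: DMSO negative control and −SF1 background wells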
mHtt clearance – compounds clearing mutant huntingtin protein | HeLa Exon1htt(103Q)mCFP, aggregate imaging; zero = plate's median compound well | inhibition, % at 1.5 µM | actives 0.42% (n = 47,000);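 active = inhibition of aggregate fluorescence above about 70%, also judged a hit by eye on the cell image, limit read from the data, passing the limit was not always enough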;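 note: cells exposed to compound for three days before fixation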
M1 ag – agonists of M1 muscarinic receptor. AID 626. B-score at 10 µM. actives 3% (n = 64,000). CHO-M1 cells, Fluo-4 calcium fluorescence, agonist mode; stronger effect = higher value;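 active = fluorescence rise, raw or as B-score row- and column-corrected plate score, outside the 99.7% band of its plate's samples, either direction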
RORa activator – activators of human nuclear receptor RORA; activation, % at 10 µM; actives 1.5% (n = 65,000); CHO-K1 Gal4-RORA LBD luciferase reporter, luminescence; percent increase over mock-subtracted basal signal; AID 560; P35398;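 active = activation above the mean of all tested compounds plus 3 SD, cut at about 49% in these data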;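 note: 0% = DMSO-treated RORA cells and 100% = added signal equal to DMSO minus mock-transfected cells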
D1 PAM confirm – confirmation of human D1 dopamine receptor allosteric modulators; shares compounds with D1 mod; HEK293 D1 CRE-luciferase, dopamine EC30 potentiation; stronger effect = higher value; luminescence at 10 µM; actives 88% (n = 2,200);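 active = luminescence in either of two replicates above the same-plate mean plus 3 SD of the low-dose dopamine control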
D1 no dopamine – D1 (human) signaling in absence of dopamine; shares compounds with D1 mod; HEK293 D1 CRE-luciferase, luminescence, no dopamine; stronger effect = higher value; luminescence at 10 µM; actives 0.8% (n = 1,900); AID 646; in the data active = luminescence above about 3900
Isoprot counter – alters isoproterenol CRE-luciferase response in HEK293 cells | shares compounds with D1 mod | HEK293 D1 CRE-luciferase, isoproterenol EC30 counter-screen | calls only at 10 µM | AID 647 | actives 63% (n = 2,200);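 active = luminescence in either replicate above plate mean of wells with a partly effective reference agonist dose plus 3 SD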;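 note: isoproterenol raises cAMP through native beta-adrenoceptor Gs so signal bypasses D1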
The depositor's hits bear a star; i = inactive; x = no result shown; + = active, no number. Sampled rows, rich in hits. Any-hit rate of the full collection: about 11%.

SMILES	D1 mod	M1 antag	SF-1 act	mHtt clearance	M1 ag	RORa activator	D1 PAM confirm	D1 no dopamine	Isoprot counter
CCOc1ccc(S(=O)(=O)Nc2cc(OC)ccc2OC)cc1	4.49*	-0.871	-28.4	x	0.36	-17.1	11952*	1748	+
COc1ccccc1-c1c(C)oc2c(CN3CCN(C)CC3)c(O)ccc2c1=O	x	0.0195	-1.3	x	0.179	2.8	x	x	x
Cc1cc(C)c(NC(=O)c2ccc(S(=O)(=O)N3CCOCC3)cc2)c(C)c1	-0.0141	-0.056	16.6	x	-0.793	-14.7	x	x	x
COc1ccc(-c2nnc(CSc3nc4ccccc4c(=O)n3CC(C)C)o2)cc1OC	5.76*	0.613	-8.4	11.0	-0.42	-5.9	6848*	x	+
O=c1cc(-c2ccccc2)[nH]n1-c1nc2ccccc2s1	-1.17	-0.833	35.8	x	-1.15	30.9	x	x	x
N#Cc1nc(-c2ccccc2Cl)oc1N1CCOCC1	4.83*	-0.0448	-11.4	x	0.262	-31.8	7844*	1764	i
COc1cc(OC)cc(C(C)=O)c1	8.46*	-0.0552	20.3	-73.5	0.627	-7.6	24876*	1768	+
Cn1c(C(=O)N2CCCC(C(=O)NCCCc3ccccc3)C2)cc2sccc21 (stereo unspecified)	0.0409	-2.32	3.2	x	-0.42	3.6	x	x	x
Nc1nc2n(n1)C(c1ccccc1)CC(c1ccc(F)cc1)N2 (stereo unspecified)	6.03*	-0.589	30.3	-49.6	0.0391	-1.8	11012*	1632	i
CCOC(=O)c1sc(NC(NC(=O)c2ccco2)(C(=O)OC)C(F)(F)F)nc1C (stereo unspecified)	5.6*	-1.96	11.9	-85.1	0.137	-7.2	8940*	1520	+
COCCSc1ccccc1C(=O)Nc1nnc(COC)s1	0.486	0.426	2.7	x	-0.133	1.4	x	x	x
C=CCn1c(-c2cccs2)nc2nc3ccccc3nc21	0.853	0.0288	21.1	-94.6	-0.641	32.4	x	x	x
CNC(=O)N(C1=NCC(C)S1)c1ccc(F)cc1F (stereo unspecified)	5.25*	0.0905	1.1	-41.5	0.576	14.8	16972*	1640	+
Clc1ccc(Cc2noc(-c3cccs3)n2)cc1	0.863	1.2	31.6	x	-0.427	39.8	x	x	x
CCOC(=O)CSC1=C(C#N)C(c2ccc(C)o2)CC(=O)N1 (stereo unspecified)	5.35*	0.106	-37.4	x	-1.15	-21.1	9204*	1688	i
c1ccc(-c2nn3nnnc3c3ccccc23)cc1	11.8*	-0.0538	-0.5	x	0.36	-2.5	13348*	1552	+
CCOC(=O)N1CCN(C(=O)c2ccc(Cl)c(S(=O)(=O)Nc3ccccc3)c2)CC1	6.13*	0.446	1.6	-18.1	0.373	-3.8	15076*	1588	i
NC(=O)CSc1nnc(-c2cccnc2)n1CCc1ccccc1	0.2	0.0252	6.2	x	0.072	-15.6	x	x	x
Cc1ccc(CN(c2ccc(C(=O)N3CCCC3)cc2)S(C)(=O)=O)cc1	0.394	0.421	-13.1	x	0.855	5.1	x	x	x
O=CN(Cc1ccco1)C1(C(=O)NC2CCCCC2)CCCCC1	0.699	0.182	5.6	19.6	-0.115	-8.7	x	x	x
Nc1nc2n(n1)C(c1cccc(Br)c1)CC(c1ccc(F)cc1)N2 (stereo unspecified)	14.3*	-0.312	-7.8	60.0	-0.927	27.6	13072*	1584	+
CN1C(=S)SC(/[N+]([O-])=C\c2ccccc2)C1(C)C (stereo unspecified)	x	x	x	-47.3	x	x	x	x	x
O=C(O)c1ccc(CSc2nnc(COc3ccc(Cl)cc3Cl)o2)cc1	5.59*	0.182	7.8	x	1.16	18.8	10144*	x	+
CCN=C1SC(CC(=O)Nc2ccccc2OCC)C(=O)N1CC (stereo unspecified)	2.75*	-0.686	-12.1	x	0.195	-12.9	9772*	1564	i
COc1cc2c(cc1OC)-c1cc(N3CCCCCC3)nc(=O)n1CC2	3.9*	0.168	6.1	-15.9	-0.308	-3.0	21696*	2196	+
SMILES	D1 mod	M1 antag	SF-1 act	mHtt clearance	M1 ag	RORa activator	D1 PAM confirm	D1 no dopamine	Isoprot counter
CCC(=O)Nc1c(C#N)c2nc3ccccc3nc2n1C1CCCCC1	1.33	-0.652	-9.1	-14.7	-1.67	-19.3	x	x	x
CC(C)(C)NS(=O)(=O)c1ccc(NC(=O)C(Sc2ccccc2)c2ccccc2)cc1 (stereo unspecified)	x	x	x	-1.0	x	x	x	x	x
CCOC(=O)c1c(-c2cccs2)csc1NC(=O)CN1CCOCC1	11*	-1.28	-6.6	x	0.721	10.1	19940*	1788	+
COc1ccccc1N1CCN(C(=O)CN(c2cc(C)cc(C)c2)S(C)(=O)=O)CC1	-0.276	0.101	-12.4	x	1.95	-5.3	x	x	x
CN1Cc2cc(C(=O)c3cc(Cl)cc(CSc4ncccn4)c3O)cnc2NC1=O	4.49*	-0.752	-50.0	x	-0.953	-26.5	8560*	x	+
CCn1cc(C(=O)O)c(=O)c2cnc(N3CCN(C(=O)Nc4ccccc4)CC3)nc21	-0.513	0.474	-1.5	-32.7	0.0168	17.8	x	x	x
Cc1noc(C)c1CSc1ncnc2sc(C)c(C)c12	5.23*	-0.129	-12.4	-29.1	0.677	-2.4	10232*	1588	+
c1ccc(Cn2c(SCc3nc4ccccc4s3)nnc2-c2ccco2)cc1	x	x	7.1	-28.8	x	2.5	x	x	x
CN=C1c2ccccc2CN1c1cccc(C(=O)OC)c1	12.7*	-0.548	-4.5	x	0.961	20.3	19796*	1756	+
CCN=C1SC(CC(=O)Nc2sc(C)c(C)c2C(=O)OC)C(=O)N1CC (stereo unspecified)	1.1	0.181	-5.8	27.0	-0.612	9.3	x	x	x
COc1cc2c(cc1OC)-c1cc(NC3CCCCCC3)nc(=O)n1CC2	4.01*	1.16	1.9	23.0	0.31	-14.4	20748*	2368	+
Cc1ccc(/C=c2\sc3nc(-c4ccccc4Br)nn3c2=O)o1	0.554	-0.483	-15.9	-95.2	-2.39	6.7	x	x	x
COc1ccc(C(=O)c2coc3ccc(O)c(CN(C)C)c23)cc1	0.307	-0.439	-11.4	x	1	-9.9	x	x	x
O=C(NCc1ccco1)C1Cc2ccccc2CN1S(=O)(=O)c1ccccc1F (stereo unspecified)	-1.17	0.013	7.5	x	-0.357	10.7	x	x	x
CC1CN(c2ccc(Oc3ccccc3)cc2)c2nc3c(c(=O)n(CC(N)=O)c(=O)n3C)n2C1 (stereo unspecified)	0.0962	-0.134	2.3	x	0.187	30.3	x	x	x
CCCN(CCC)c1ncnc2c1cnn2-c1ccc(OC)cc1	-1.26	-0.425	29.2	14.7	1.3	2.7	x	x	x
O=c1[nH]c2ccsc2c(=O)n1-c1ccc(F)c(Cl)c1	8.28*	1.04	8.3	x	0	-17.9	14224*	1628	+

Bioassay records as filed in PubChem.
